Assay outcomes: PubChem, several laboratories
ABCG2 block: inhibitors of human ABCG2 transporter, ABCB1 counter-screen; Q9UNQ0; IgMXP3 cells, JC-1 efflux, flow cytometry; inhibition, % at 6.6 µM; 190,000 tested, 0.1% active; AID 1325;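 active = inhibition above 80%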;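 also: 0% = DMSO and 100% = nicardipine control wells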
Target sequence (Q9UNQ0 whole entry, looked up): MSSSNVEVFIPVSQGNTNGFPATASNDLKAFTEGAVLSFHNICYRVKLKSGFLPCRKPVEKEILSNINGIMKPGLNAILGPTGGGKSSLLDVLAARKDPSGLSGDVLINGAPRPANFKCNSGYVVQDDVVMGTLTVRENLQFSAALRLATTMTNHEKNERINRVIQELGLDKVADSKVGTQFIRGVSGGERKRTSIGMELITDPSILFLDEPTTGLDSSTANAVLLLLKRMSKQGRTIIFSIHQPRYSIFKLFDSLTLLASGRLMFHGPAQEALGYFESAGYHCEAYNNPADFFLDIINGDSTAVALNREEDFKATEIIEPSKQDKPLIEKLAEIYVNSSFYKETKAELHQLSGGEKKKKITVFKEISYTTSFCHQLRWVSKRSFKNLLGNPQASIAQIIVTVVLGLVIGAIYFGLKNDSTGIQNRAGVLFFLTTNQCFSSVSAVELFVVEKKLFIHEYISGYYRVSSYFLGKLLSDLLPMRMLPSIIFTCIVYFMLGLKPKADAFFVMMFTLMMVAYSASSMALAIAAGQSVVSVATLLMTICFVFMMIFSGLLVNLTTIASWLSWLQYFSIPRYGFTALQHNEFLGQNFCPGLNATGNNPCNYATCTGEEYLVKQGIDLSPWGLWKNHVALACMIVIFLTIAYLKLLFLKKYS
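Test system: IgMXP3 cells (ABCG2) mixed with DDAO far-red-labelled CCRF-Adr cells (ABCB1). Reagent: JC-1 transporter substrate. Compound dosing: single test compound dose, 6.6 µM final. Times: 10 min compound exposure, 25 °C. Detection: flow cytometry of retained JC-1 fluorescence. Read-out basis: efflux inhibition in percent versus controls. Controls: nicardipine and DMSO wells.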
RAM inhibit: blocks the yeast RAM network; S. cerevisiae dse1pr::URA3 reporter, 5-FOA growth OD615, 2 d; analog-sensitive cbk1-as2 kinase mutant strain; inhibition, % at 50 µM; 190,000 tested, 1.8% active; AID 868;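 active = inhibition above a set limit, 3 SD over mean compound inhibition, cut at about 8.4% in these data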;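 also: 0% = DMSO-only wells with no growth and 100% = 10 µM 1-NA-PP1 full growth; inhibition rescues growth on 5-FOA so higher OD means more RAM inhibition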
L major viab: reduces viability of Leishmania major promastigotes; resazurin fluorescence viability; inhibition, % at 10 µM; 200,000 tested, 9% active; in the data active = inhibition above about 50%;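 also: promastigotes grown with compound for 44 hours at 28 °C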
WT yeast gro inh: growth inhibition of WT yeast, mitochondrial fusion screen. mitochondrial fusion phenotypic screen, WT strain. inhibition, % at 10 µM. 190,000 tested, 2.1% active. AID 1362; in the data active = inhibition above about 58%; tested in S. cerevisiae
ABCB1 inh: blocks JC-1 efflux by human ABCB1 transporter; 190,000 tested, 0.067% active; CCRF-Adr cells, flow cytometry; P08183; AID 1326; inhibition, % at 6.6 µM; in the data active = inhibition above about 40%;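 also: 0% = vehicle and 100% = reference inhibitor; higher value means more JC-1 retained so stronger ABCB1 efflux block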
Active calls of the source: *; . = not tested or not shown. In the library only some 12% were active in any assay of this set; here they are far more common.

SMILES | ABCG2 block | RAM inhibit | L major viab | WT yeast gro inh | ABCB1 inh
CCOC(=O)c1cnc(SC)nc1Oc1cccc(NS(=O)(=O)c2ccc(Cl)cc2)c1 | 10 | 9.2* | 0 | 0 | 1
COc1ccc2[nH]c(=O)c(CN(Cc3cccs3)C(=S)Nc3ccccc3)cc2c1 | -2 | 4 | 98* | 16 | 0
CCOc1ccc(-c2cc(C(=O)O)c3ccccc3n2)cc1 | 3 | 0 | -5 | 0 | 0
COc1cccc(NC(=O)c2cc(-c3ccncc3)nc3c(C)cc(C)cc23)c1 | 12 | -1 | 55* | 19 | 3
CC(=O)[C@H]1[C@@H]2C(=O)N(c3cccc(Cl)c3)C(=O)[C@@H]2[C@H]2c3ccccc3C=CN21 | 0 | 2 | -3 | -49 | 0
Cc1ccc(S(=O)(=O)N2CCOCC2)cc1NC(=O)CSc1cccc[n+]1[O-] | 3 | 1 | -5 | -9 | 1
Cc1ccc(NC(=O)N(CCCN2CCOCC2)Cc2cccnc2)cc1C | -2 | 1 | 65* | 8 | -2
COc1ccc(NC(=O)N2c3ccc(OC)cc3C(C)=CC2(C)C)cc1 | 8 | 1 | 30 | 2 | 1
CCOCC(=O)Nc1cc(C)on1 | 3 | 0 | -2 | 0 | 2
O=C(CSCc1ccccc1)NNC(=S)Nc1cccc(Cl)c1Cl | -3 | 5 | -13 | 27 | -1
CCOC(=O)c1cnc2c(c(C)nn2CC)c1NCCN1CCOCC1 | 18 | 3 | 19 | -3 | 7
OCCCCNCc1cc(Br)ccc1OCc1ccccc1F | 1 | 1 | 11 | 7 | 3
COc1cc(/C=C(\C#N)c2nc3c(s2)CCCC3)ccc1O | 4 | 9.6* | -4 | 53 | 1
O=c1c2c(n3cnnc3n1-c1ccccc1)-c1ccccc1CC21CCCC1 | -5 | 2 | 66* | 1 | 1
COc1cccc(NC(=S)N(Cc2ccco2)C(C)c2ccco2)c1 (stereo not drawn) | 0 | -1 | 3 | 7 | 0
Clc1cccc(Cl)c1CSc1nnc(/C=C/c2ccccc2)o1 | 2 | 11* | -2 | 24 | 1
Clc1ccc(Cl)c(OCCN2CCOCC2)c1 | -3 | 0 | 22 | -16 | 0
CC(=O)Nc1ccc(S(=O)(=O)NCCSCc2ccc(Cl)cc2Cl)cc1 | 7 | 6 | 14 | 16 | 1
CCCN1C(=O)c2cccc3c(N4CCCCC4)ccc(c23)C1=O | 52 | 4 | 73* | -3 | 26
C=CCNCCCCOc1cccc(Br)c1 | 1 | 0 | 96* | -16 | 0
CCOc1ccccc1-c1nc(-c2cc3ccc(C)cc3[nH]c2=O)no1 | 7 | 2 | 69* | 27 | 1
CC(=O)N(C(C)=O)N1C(=O)c2cccc3c(N4CCOCC4)ccc(c23)C1=O | 2 | 3 | -2 | 0 | 0
COc1ccc(C(=O)NCc2cccnc2)cc1S(=O)(=O)N1CCCc2ccccc21 | 7 | 0 | 25 | -9 | 2
CCN(CC)S(=O)(=O)c1ccc(O)c(NS(=O)(=O)c2ccccc2F)c1 | -7 | -1 | -10 | -16 | 0
CCn1c2c(c(=N)c3c1CCC3)CCC2 | -2 | 0 | 32 | 2 | 0
SMILES | ABCG2 block | RAM inhibit | L major viab | WT yeast gro inh | ABCB1 inh
COc1cccc2cc(-c3nnc(SCC(=O)NCc4ccccc4)n3C)oc12 | 5 | 9.1* | 12 | 12 | 1
CC(C)(C)c1cc(CCC(=O)NNC(=S)NC(=O)c2ccccc2)cc(C(C)(C)C)c1O | -2 | 3 | 97* | 12 | 0
O=C1COc2ccc(C(=O)COC(=O)Cc3ccsc3)cc2N1 | 14 | 1 | -5 | -28 | 0
N/C(=N\OC(=O)/C=C/c1ccccc1Cl)c1ccncc1 | 18 | 0 | 16 | 16 | 0
O=C(CN1C2=NCCN2c2ccccc21)c1ccc(Br)cc1 | 2 | 0 | 18 | 22 | 0
Cc1cccc(S(=O)(=O)c2c(N)n(-c3ccccc3)c3nc4ccccc4nc23)c1 | 1 | 6 | 17 | -7 | 0
CC(=O)Oc1c(C(=O)c2nnc(C)o2)c(=O)n(C)c2ccccc12 | -1 | 0 | 3 | -11 | 0
Cc1ncc(CN2CCC(CO)(CCc3ccccc3)CC2)s1 | 1 | -1 | 84* | 5 | 1
CC1CCN(C(=O)c2ccc(S(=O)(=O)Cc3ccccc3F)c([N+](=O)[O-])c2)CC1 | 2 | 0 | 93* | -59 | .
Cc1cc(NC(=O)c2cccc([N+](=O)[O-])c2)n(-c2ccccc2)n1 | 2 | 1 | 0 | -4 | 0
CC(=O)Nc1cccc(C(=O)/C=C/c2ccco2)c1 | 6 | 1 | -3 | -9 | 1
COc1ccc(NC(=O)/C(Cl)=C(/Cl)S(=O)Cc2ccc(Cl)cc2)cn1 (stereo not drawn) | 0 | 8 | 100* | 91 | 0
COc1ccc(Cc2nc(-c3ccccn3)no2)cc1 | 13 | 0 | -1 | -5 | 0
CCCOC(=O)C1=C(C)NC2=C(C(=O)CC(C)(C)C2)C1c1cccnc1 (stereo not drawn) | 11 | 0 | 90* | -42 | 1
COc1ccc(CN(Cc2ccccn2)S(=O)(=O)c2ccc(-n3cnnn3)c(OC)c2)cc1 | 0 | 0 | 80* | -1 | 0
O=C(O)Cc1sc(-c2cccnc2)nc1-c1ccc(Br)cc1 | 2 | 2 | 0 | -14 | 1
Cc1sc2nc(C3CC3)nc(SCC(=O)N3CCCc4ccccc43)c2c1C | 16 | 9.2* | 94* | 38 | 4
Cc1cc([N+](=O)[O-])ccc1NC(=O)C(C)N1CCN(c2ccccn2)CC1 (stereo not drawn) | 2 | 1 | -9 | -20 | 0
CC(C)CN1CCC(C(=O)N2CCN(c3ccccc3F)CC2)CC1 | -1 | 1 | 82* | -6 | .
S=C(NCCCN1CCOCC1)NC1CC1 | -2 | 0 | -8 | -7 | 0
COc1ccc(OCC(O)Cn2c(=N)n(CCN3CCCCC3)c3ccccc32)cc1 (stereo not drawn) | 5 | 0 | 100* | -9 | 1
Cn1cc(C(N)=O)c2ccccc21 | 4 | 1 | -7 | 4 | 1
COc1ccc(CCNS(=O)(=O)c2ccc3c(c2)OCCO3)cc1 | 1 | 1 | -5 | -14 | 0
O=C(Cn1nnc(-c2ccccc2F)n1)Nc1ccc(S(=O)(=O)NC2CCCC2)cc1 | 1 | 2 | 0 | -20 | 0
CNC(=O)CSc1nc2[nH]ncc2c(=O)[nH]1 | 3 | 1 | -8 | 7 | 1
